For 42 compounds, Diuretic activity results are on record in ChEMBL document CHEMBL1121573, “2-(Aminomethyl)phenols, a new class of saluretic agents. 1. Effects of nuclear substitution” (J Med Chem, 1980).

Each structure is given as a SMILES string.

The subject of data set [1] is Rattus norvegicus. Kind of data set: Evaluated for salidiuretic activity measured as sodium ion excretion in Rat, administered orally at a dose of 50 mg/kg. It is filed as functional, Urine. Set-up: unit not given beside the values. The following applies: route oral. In short, it runs like this:
(§1)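 Female Charles-River rats (150–170 g), overnight on sugar diet with water ad libitum. Compound dissolved in DMF, diluted with water containing Tween 80 (final 4% DMF), given po in 5.0 mL; concurrent vehicle placebo. Three rats per metabolism cage; 0–5 h urine analysed for Na+, K+, Cl-. Values: mequiv × 100 per cage, geometric means of three cages per dose; scored 0–6 by Na+.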

In data set [2] the test system is Rattus norvegicus. Kind of data set: Compound administered orally at a dose of 81 mg/kg was evaluated for salidiuretic activity measured as sodium ion excretion in Rat. The format is ADME, organism-based, Urine. Set-up: dose 81 mg/kg, route oral; unit not given beside the values. The settings on record: in vivo, po. In short, it runs like this:
as §1

In data set [3] the test system is Canis familiaris. Kind of data set: Compound administered intravenously at a dose of 5 mg/kg was evaluated for salidiuretic activity measured as sodium ion excretion in Dog; Value ranges from 0-99. On the set-up: dose 5 mg/kg, route intravenous. The settings on record: in vivo, iv. The format is ADME, organism-based, Canis lupus familiaris, Urine. In outline: (§2)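 Conditioned female mongrel dogs, postabsorptive, water-loaded (500 mL po) 1 h before sodium pentobarbital anesthesia (30 mg/kg iv). Bladder catheter; creatinine 4 g sc; phosphate–mannitol buffer pH 7.4 infused (3.0 mL/min) throughout. […] Urine Na+ measured; response scored 0–6.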

Data set [4] relates to Rattus norvegicus. Kind of data set: Compound administered orally at a dose of 1 mg/kg was evaluated for salidiuretic activity measured as sodium ion excretion in Rat. The following applies: in vivo, po.
Data set [5] concerns Canis familiaris. Kind of data set: Compound administered intravenously was evaluated for salidiuretic activity measured as sodium ion excretion in Dog; Value ranges from 100-249. The settings on record: in vivo, iv. The format is ADME, organism-based, Canis lupus familiaris, Urine. In outline: as §2
Data set [6] has as its system Canis familiaris. The experiment in a line: Compound administered intravenously at a dose of 5 mg/kg was evaluated for salidiuretic activity measured as sodium ion excretion in Dog; Value ranges from 400-599. The format is ADME, organism-based, Canis lupus familiaris, Urine. On the set-up: dose 5 mg/kg, route intravenous. The settings on record: in vivo, iv. In short, it runs like this: as §2

Data set [7] is described as follows: Compound administered orally at a dose of 5 mg/kg was evaluated for salidiuretic activity measured as sodium ion excretion in Rat. The format is organism-based. Set-up: dose 5 mg/kg. The settings on record: Urine. In short, it runs like this: as §1
Data set [8] in a line: Evaluated for salidiuretic activity measured as sodium ion excretion in Rat, administered orally at a dose of 16.5 mg/kg. The format is organism-based. On the set-up: dose 16.5 mg/kg. The settings on record: Urine. In short, it runs like this: as §1
In data set [9] the test system is Canis familiaris. Kind of data set: Compound administered intravenously at a dose of 5 mg/kg was evaluated for salidiuretic activity measured as sodium ion excretion in Dog; Value ranges from 600-799. The format is ADME, organism-based, Canis lupus familiaris, Urine. On the set-up: dose 5 mg/kg, route intravenous; unit not given beside the values. The following applies: in vivo, iv. In outline:
as §2

Data set [10] has as its system Canis familiaris. The experiment in a line: Compound administered intravenously was evaluated for salidiuretic activity measured as sodium ion excretion in Dog. The format is ADME, organism-based, Canis lupus familiaris, Urine. On the set-up: unit not given beside the values. The settings on record: in vivo, iv. In outline: as §2
For data set [11], the system named is Canis familiaris. Kind of data set: Compound administered intravenously at a dose of 5 mg/kg was evaluated for salidiuretic activity measured as sodium ion excretion in Dog. It is filed as ADME, organism-based, Canis lupus familiaris, Urine. Set-up: dose 5 mg/kg, route intravenous. The following applies: in vivo, iv. In short, it runs like this: as §2
Data set [12] deals with Canis familiaris. The experiment in a line: Compound administered intravenously was evaluated for salidiuretic activity measured as sodium ion excretion in Dog; Value ranges from 250-399. The following applies: in vivo, iv. The format is ADME, organism-based, Canis lupus familiaris, Urine. In outline:
as §2

The test system of data set [13] is Canis familiaris. The experiment in a line: Compound administered intravenously was evaluated for salidiuretic activity measured as sodium ion excretion in Dog; Value ranges from 400-599. The format is ADME, organism-based, Canis lupus familiaris, Urine. The settings on record: in vivo, iv. In outline: as §2

For the compound `Cc1cc(C)c(CN)c(O)c1.Cl`, the Diuretic activity in the data set on Rattus norvegicus [1] was under 0.2; in the data set with Rattus norvegicus [2], under 0.3; in the data set on Canis familiaris [3] it was 0; with Rattus norvegicus [4] it was 1.
`Cc1c(Cl)cc(C(C)C)c(O)c1CN.Cl`: the Diuretic activity with Canis familiaris [5] is listed as 100.
For the compound `CCc1c(Cl)cc(CN)c(O)c1Cl.Cl`, the Diuretic activity in the data set with Rattus norvegicus [1] worked out at 1.8; in the data set with Rattus norvegicus [2] it was 2.4; with Canis familiaris [6] it was 400; in data set [7] it was 0.4; in data set [8], 0.6.
As for `CC(C)c1cc(I)c(O)c(CN)c1.Cl`, the Diuretic activity in the data set with Rattus norvegicus [1] was found to be 3.6; in the data set with Canis familiaris [9], 600; in the data set on Rattus norvegicus [4], 0.7; in [7], 2.6; in [8] it was 3.3.
The compound `Cc1c(Cl)cc(Cl)c(O)c1CN.Cl` returned a Diuretic activity in the data set on Canis familiaris [10] of over 900.
As for `CC(C)c1cc(Cl)c(O)c(CN)c1.Cl`, the Diuretic activity in the data set with Rattus norvegicus [1] is 3.6; with Rattus norvegicus [4], 0.7; in the data set with Canis familiaris [11], over 900; in [7], 2.6; in data set [8], 3.3.
For `Cc1cc(Cl)c(O)c(CN)c1C.Cl`, the Diuretic activity was 2.4 with Rattus norvegicus [1]; 2.9 in the data set on Rattus norvegicus [2]; 400 with Canis familiaris [6]; 0.5 in data set [7]; 1.4 in [8].
On to `CCc1ccc(O)c(CN)c1.Cl`, for which the Diuretic activity came to 1.2 in the data set with Rattus norvegicus [1]; 1.5 in the data set with Rattus norvegicus [2]; 0.3 in data set [7]; 100 with Canis familiaris [5]; 0.5 in data set [8].
Consider `C=C(CC)C(=O)c1ccc(OCC(=O)O)c(Cl)c1Cl` [ETHACRYNIC ACID], for which the Diuretic activity is listed as under 0.3 in the data set with Rattus norvegicus [1], under 0.3 in the data set on Rattus norvegicus [2] and over 900 in the data set with Canis familiaris [11].
For the compound `CSc1cc(C(C)(C)C)cc(CN)c1O.Cl`, the Diuretic activity with Rattus norvegicus [1] is 3.6; with Canis familiaris [9], 600; with Rattus norvegicus [4], 0.7; in data set [7], 2.6; in [8], 3.3.
As to `CC(C)(C)c1ccc(O)c(CN)c1.Cl`, the Diuretic activity came out at 1.2 in the data set on Rattus norvegicus [1]; 1.5 in the data set with Rattus norvegicus [2]; 0 in the data set with Canis familiaris [3]; 0.3 in data set [7]; 0.5 in [8].
In the data set on Canis familiaris [12], `CC(=O)c1cc(C(C)(C)C)cc(CN)c1O.Cl` gave a Diuretic activity of 250.
In the data set with Canis familiaris [12], `Cc1cc(Cl)c(Cl)c(CN)c1O.Cl` came in with a Diuretic activity of 250.
In the data set with Canis familiaris [5], `CCOC(=O)c1cc(Cl)c(O)c(CN)c1.Cl` yielded a Diuretic activity of 100.
`Cl.NCc1c(O)cc(Cl)c(Cl)c1Cl`: the Diuretic activity in the data set on Rattus norvegicus [1] was determined as 3.3; in the data set on Canis familiaris [6], 400; in data set [7] it was 1.4; in data set [8], 2.7.
`Br.Cc1c(C)c(Cl)c(Cl)c(CN)c1O` gave a Diuretic activity in the data set with Canis familiaris [10] of over 900.
`CCCC(=O)c1cc(C)c(O)c(CN)c1.Cl` gave a Diuretic activity in the data set on Canis familiaris [5] of 100.
In the data set with Canis familiaris [13], `Cl.NCc1cc(C2CCCCC2)cc(Cl)c1O` came in with a Diuretic activity of 400.
Same read-out and setting: as for `CC1(c2cc(I)c(O)c(CN)c2)CCCC1.Cl`, the figure is 400.
For `Cc1c(Cl)c(C)c(CN)c(O)c1Br.Cl`, the Diuretic activity in the data set on Canis familiaris [10] is over 900.
For the compound `CCC(C)(C)c1cc(Cl)c(O)c(CN)c1.Cl`, the Diuretic activity in the data set on Rattus norvegicus [1] was 2.4; in the data set with Canis familiaris [9], 600; in the data set on Rattus norvegicus [2], 2.9; in data set [7] it was 0.5; in data set [8], 1.4.
Consider `COc1c(Cl)c(OC)c(CN)c(O)c1Br.Cl`, for which the Diuretic activity in the data set with Rattus norvegicus [1] stood at 3.6; in the data set on Canis familiaris [9], 600; in the data set with Rattus norvegicus [4], 0.7; in [7], 2.6; in [8] it was 3.3.
For `CCc1cc(Cl)c(O)c(CN)c1.Cl`, the Diuretic activity is 3.3 in the data set on Rattus norvegicus [1], over 900 with Canis familiaris [11], 1.4 in data set [7] and 2.7 in data set [8].
Consider `CC(C)(C)c1cc(Br)c(O)c(CN)c1.Cl`, for which the Diuretic activity was 3.9 with Rattus norvegicus [1]; 2.1 in the data set with Rattus norvegicus [4]; over 900 in the data set with Canis familiaris [11]; 3.6 in data set [7]; 4.2 in data set [8].
As for `CCCCc1ccc(O)c(CN)c1.Cl`, the Diuretic activity with Rattus norvegicus [1] is on record as under 0.3; with Rattus norvegicus [2], under 0.3; with Canis familiaris [3] it was 0.
On to `CCOc1cc(Cl)c(O)c(CN)c1.Cl`, for which the Diuretic activity in the data set on Canis familiaris [12] is on record as 250.
Take `CCOc1c(Cl)c(O)c(CN)c(OCC)c1Cl.Cl`: the Diuretic activity in the data set on Rattus norvegicus [1] amounted to 2.4; in the data set with Rattus norvegicus [2] it was 2.9; with Canis familiaris [3], 0; in data set [7], 0.5; in data set [8], 1.4.
For the compound `Cc1c(Cl)cc(I)c(O)c1CN.Cl`, the Diuretic activity in the data set with Rattus norvegicus [1] was determined as 2.4; in the data set with Canis familiaris [9], 600; in the data set with Rattus norvegicus [2] it was 2.9; in [7], 0.5; in [8], 1.4.
Compound `CCc1cc(CN)c(O)c(CN)c1.Cl` returned a Diuretic activity in the data set on Canis familiaris [3] of 0.
On to `COc1c(C)c(OC)c(CN)c(O)c1Cl`, for which the Diuretic activity in the data set on Canis familiaris [12] turned out to be 250.
On to `CCC(C)c1cc(I)c(O)c(CN)c1.Cl` (stereo not given), for which the Diuretic activity in the data set on Rattus norvegicus [1] is 2.4; with Rattus norvegicus [2], 2.9; in the data set with Canis familiaris [11] it was over 900; in data set [7], 0.5; in data set [8], 1.4.
Consider `C=CCc1cc(CN)c(O)c(OC)c1.Cl`, for which the Diuretic activity in the data set with Rattus norvegicus [1] came to 2.4; with Canis familiaris [9], 600; with Rattus norvegicus [2], 2.9; in data set [7], 0.5; in data set [8], 1.4.
Regarding `COc1cc(Cl)c(OC)c(CN)c1O.Cl`, in the data set on Canis familiaris [12], the Diuretic activity amounted to 250.
As to `Cl.NCc1c(O)c(C(F)(F)F)cc(Cl)c1Cl`, the Diuretic activity in the data set on Rattus norvegicus [1] was 3.3; with Canis familiaris [6], 400; in data set [7], 1.4; in data set [8], 2.7.
As for `COc1c(C(C)(C)C)cc(Cl)c(O)c1CN.Cl`, in the data set with Canis familiaris [12], the Diuretic activity was 250.
Take `CC(C)(C)c1cc(O)c(CN)c(C(C)(C)C)c1.Cl`: the Diuretic activity with Canis familiaris [3] is listed as 0.
With `Br.Cc1c(C)c(CN)c(O)c(Cl)c1Cl`, the Diuretic activity in the data set on Rattus norvegicus [1] was 3.6; in the data set with Canis familiaris [9], 600; in the data set with Rattus norvegicus [4], 0.7; in [7], 2.6; in [8], 3.3.
Turning to `Cl.NCc1cc(F)cc(Cl)c1O`, in the data set on Canis familiaris [3], the Diuretic activity came to 0.
On to `Cl.NCc1cc(-c2ccccc2)cc(Cl)c1O`, for which, in the data set with Canis familiaris [12], the Diuretic activity amounted to 250.
The same measure, in the same setting: under `CCCCCC(C)c1cc(C)c(O)c(CN)c1.Cl` (stereo not given) stands 250.
For `CCSc1cc(C(C)(C)C)cc(CN)c1O.Cl`, the Diuretic activity in the data set on Rattus norvegicus [1] amounted to 1.2; in the data set with Rattus norvegicus [2] it was 1.5; in the data set on Canis familiaris [6] it was 400; in [7], 0.3; in data set [8] it was 0.5.
Take `CC(C)Cc1cc(Cl)c(O)c(CN)c1.Cl`: the Diuretic activity in the data set on Rattus norvegicus [1] was 2.4; with Canis familiaris [6], 400; in [7], 0.5; in [8], 1.4.
